Test results: ChEMBL document CHEMBL3867488 (ACS Med Chem Lett, 2016)

Columns and labels:
[1] = Plasma concentration in cynomolgus monkey at 10 mg/kg, po qd administered via gavage for 14 days measured after 5 hrs of last-dose by LC/MS/MS analysis; format: ADME, organism-based, Macaca fascicularis
Method in brief: (§1)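 Cynomolgus monkeys dosed daily for 14 days. On day 14, plasma drug concentration was taken 5 h post-dose. Plasma triglycerides were expressed as % elevation over baseline, with significance tested by ANOVA (p < 0.05).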

Cynomolgus monkey [2] = assay: In vivo agonist activity at LXR-beta in cynomolgus monkey assessed as induction of ABCG1 gene at 10 mg/kg/day, po qd administered via gavage for 14 days; format: functional, Macaca fascicularis
Method in brief: (§2)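 Cynomolgus monkeys dosed daily for 14 days. ABCG1 mRNA induction measured in blood cells on day 14 and expressed as fold change. Plasma drug concentration taken about 5 h post-dose. Plasma triglycerides also measured against baseline, with significance by ANOVA.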

[3] = Effect on plasma triglyceride level in cynomolgus monkey at 10 mg/kg, po qd administered via gavage for 14 days measured after 24 hrs of last-dose relative to base line; format: ADME, organism-based, Macaca fascicularis; settings: in vivo; method in brief: as §1
Macaca fascicularis = organism: Macaca fascicularis; assay: Agonist activity at LXR-beta in cynomolgus monkey whole blood assessed as ABCA1 gene induction by measuring ABCA1 mRNA level after 4 hrs by SYBR-Green dye-based Q-PCR analysis relative to control; format: tissue-based
[4] = Effect on plasma triglyceride level in cynomolgus monkey at 3 mg/kg, po qd administered via gavage for 14 days measured after 24 hrs of last-dose relative to base line; format: ADME, organism-based, Macaca fascicularis; settings: in vivo; method in brief: as §1
[5] = biological target: T1, Nuclear receptor subfamily 1 group I member 2 (Homo sapiens, UniProt O75469); assay: Agonist activity at human PXR expressed in human HepG2 cells assessed as induction of CYP3A4 measured after 24 hrs by AlamarBlue dye-based luciferase reporter gene assay; format: cell-based
T1 sequence (O75469 whole entry): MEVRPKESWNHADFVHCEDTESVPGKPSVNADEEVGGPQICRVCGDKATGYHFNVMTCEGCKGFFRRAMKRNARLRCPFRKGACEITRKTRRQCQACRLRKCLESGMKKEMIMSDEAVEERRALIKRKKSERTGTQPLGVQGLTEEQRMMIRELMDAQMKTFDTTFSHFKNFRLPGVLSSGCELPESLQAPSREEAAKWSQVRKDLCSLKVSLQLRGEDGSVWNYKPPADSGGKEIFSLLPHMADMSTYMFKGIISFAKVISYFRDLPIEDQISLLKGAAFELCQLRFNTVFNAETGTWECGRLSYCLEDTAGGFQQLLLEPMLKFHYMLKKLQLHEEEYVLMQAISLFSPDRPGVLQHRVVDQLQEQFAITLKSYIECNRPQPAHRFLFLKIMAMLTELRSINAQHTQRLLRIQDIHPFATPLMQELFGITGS

[6] = biological target: T2, Oxysterols receptor LXR-beta (Homo sapiens) (UniProt P55055); assay: Agonist activity at LXR-beta in human whole blood assessed as ABCA1 gene induction by measuring ABCA1 mRNA level after 4 hrs by SYBR-Green dye-based Q-PCR analysis relative to pan agonist 2-(4-(5-(5-cyano-1-(2,4-difluorobenzyl)-6-oxo-4-(trifluoromethyl)-1,6-dihydropyridin-2-yl)thiophen-2-yl)-3-methylphenyl)acetic acid; format: tissue-based
T2 sequence (whole entry): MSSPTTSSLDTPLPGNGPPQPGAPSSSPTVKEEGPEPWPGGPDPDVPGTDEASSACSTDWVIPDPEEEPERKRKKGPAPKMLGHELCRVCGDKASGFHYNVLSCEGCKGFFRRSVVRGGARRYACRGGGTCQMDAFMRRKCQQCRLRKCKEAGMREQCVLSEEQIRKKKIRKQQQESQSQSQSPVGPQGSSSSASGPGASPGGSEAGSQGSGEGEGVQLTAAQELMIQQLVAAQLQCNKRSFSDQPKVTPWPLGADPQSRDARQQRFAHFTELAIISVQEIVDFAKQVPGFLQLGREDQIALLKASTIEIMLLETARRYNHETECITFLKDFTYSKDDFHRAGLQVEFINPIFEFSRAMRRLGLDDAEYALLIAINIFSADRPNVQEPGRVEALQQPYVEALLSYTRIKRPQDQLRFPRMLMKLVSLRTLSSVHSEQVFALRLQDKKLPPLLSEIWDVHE

[7] = Plasma concentration in cynomolgus monkey at 1 mg/kg, po qd administered via gavage for 14 days measured after 5 hrs of last-dose by LC/MS/MS analysis; format: ADME, organism-based, Macaca fascicularis; method in brief: as §1
[8] = Effect on plasma triglyceride level in cynomolgus monkey at 1 mg/kg, po qd administered via gavage for 14 days measured after 24 hrs of last-dose relative to base line; format: ADME, organism-based, Macaca fascicularis; settings: in vivo; method in brief: as §1
[9] = biological target: Alpha-1-acid glycoprotein 1 (Homo sapiens, UniProt P02763); assay: Binding affinity to human alpha-1-AGP at 1 uM measured after 4 hrs by equilibrium dialysis method relative to control; format: ADME; settings: isolated protein, 4 h, 1 µM
[10] = biological target: T2, Oxysterols receptor LXR-beta (Homo sapiens); assay: Agonist activity at LXR-beta in human HeLa cells assessed as induction of ABCA1 by beta-galactosidase/luciferase reporter gene assay relative to control; format: cell-based
Method in brief: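 HeLa cells carrying endogenous LXRα and LXRβ receptors, transfected with an ABCA1 LXREx3 reporter construct; agonist-driven reporter induction measured.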

[11] = Agonist activity at LXR-beta in cynomolgus monkey whole blood assessed as ABCA1 gene induction by measuring ABCA1 mRNA level after 4 hrs by SYBR-Green dye-based Q-PCR analysis; format: tissue-based; settings: Macaca fascicularis
[12] = Plasma concentration in cynomolgus monkey at 3 mg/kg, po qd administered via gavage for 14 days measured after 5 hrs of last-dose by LC/MS/MS analysis; format: ADME, organism-based, Macaca fascicularis; method in brief: as §1
Albumin = Albumin (Homo sapiens, UniProt P02768); assay: Binding affinity to human serum albumin at 1 uM measured after 4 hrs by equilibrium dialysis method relative to control; format: ADME; settings: isolated protein, 4 h, 1 µM
[13] = biological target: T2, Oxysterols receptor LXR-beta (Homo sapiens); assay: Agonist activity at human LXR-beta expressed in African green monkey CV1 cells measured after 18 to 20 hrs by luciferase reporter gene assay relative to pan agonist 1-(2,4-difluorobenzyl)-2-oxo-6-(4-phenoxyphenyl)-4-(trifluoromethyl)-1,2-dihydropyridine-3-carbonitrile; format: cell-based; settings: CV-1
[14] = biological target: T1, Nuclear receptor subfamily 1 group I member 2; assay: Agonist activity at human PXR expressed in human HepG2 cells assessed as induction of CYP3A4 measured after 24 hrs by AlamarBlue dye-based luciferase reporter gene assay relative to control; format: cell-based; settings: hepg2, 24 h
[15] = Apparent elimination half life in iv dosed cynomolgus monkey; format: ADME, organism-based, Macaca fascicularis; settings: in vivo
Cynomolgus monkey [16] = assay: In vivo agonist activity at LXR-beta in cynomolgus monkey assessed as ABCG1 gene induction by measuring total RNA level at 1 mg/kg, po qd administered via gavage for 14 days measured after 5 to 6 hrs of last-dose relative to control; format: functional, Macaca fascicularis; method in brief: as §2
Cynomolgus monkey [17] = assay: In vivo agonist activity at LXR-beta in cynomolgus monkey assessed as ABCG1 gene induction by measuring total RNA level at 3 mg/kg, po qd administered via gavage for 14 days measured after 5 to 6 hrs of last-dose relative to control; format: functional, Macaca fascicularis; method in brief: as §2
[18] = biological target: T3, Oxysterols receptor LXR-alpha (Homo sapiens, UniProt Q13133); assay: Agonist activity at human LXR-alpha expressed in African green monkey CV1 cells measured after 18 to 20 hrs by luciferase reporter gene assay relative to pan agonist 1-(2,4-difluorobenzyl)-2-oxo-6-(4-phenoxyphenyl)-4-(trifluoromethyl)-1,2-dihydropyridine-3-carbonitrile; format: cell-based; settings: CV-1, human; read-out: Efficacy
T3 sequence (Q13133 whole entry): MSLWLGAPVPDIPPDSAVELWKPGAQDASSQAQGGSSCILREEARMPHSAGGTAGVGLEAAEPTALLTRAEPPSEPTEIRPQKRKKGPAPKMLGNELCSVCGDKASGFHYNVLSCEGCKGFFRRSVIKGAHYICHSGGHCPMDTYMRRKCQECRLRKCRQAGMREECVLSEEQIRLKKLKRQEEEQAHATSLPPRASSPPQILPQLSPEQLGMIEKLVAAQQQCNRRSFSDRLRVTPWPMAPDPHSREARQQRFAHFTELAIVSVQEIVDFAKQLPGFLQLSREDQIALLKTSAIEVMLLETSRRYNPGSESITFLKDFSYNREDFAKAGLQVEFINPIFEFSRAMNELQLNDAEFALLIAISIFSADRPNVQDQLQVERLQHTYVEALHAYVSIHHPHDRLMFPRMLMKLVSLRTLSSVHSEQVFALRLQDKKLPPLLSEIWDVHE

Sequence of Albumin (P02768 whole entry): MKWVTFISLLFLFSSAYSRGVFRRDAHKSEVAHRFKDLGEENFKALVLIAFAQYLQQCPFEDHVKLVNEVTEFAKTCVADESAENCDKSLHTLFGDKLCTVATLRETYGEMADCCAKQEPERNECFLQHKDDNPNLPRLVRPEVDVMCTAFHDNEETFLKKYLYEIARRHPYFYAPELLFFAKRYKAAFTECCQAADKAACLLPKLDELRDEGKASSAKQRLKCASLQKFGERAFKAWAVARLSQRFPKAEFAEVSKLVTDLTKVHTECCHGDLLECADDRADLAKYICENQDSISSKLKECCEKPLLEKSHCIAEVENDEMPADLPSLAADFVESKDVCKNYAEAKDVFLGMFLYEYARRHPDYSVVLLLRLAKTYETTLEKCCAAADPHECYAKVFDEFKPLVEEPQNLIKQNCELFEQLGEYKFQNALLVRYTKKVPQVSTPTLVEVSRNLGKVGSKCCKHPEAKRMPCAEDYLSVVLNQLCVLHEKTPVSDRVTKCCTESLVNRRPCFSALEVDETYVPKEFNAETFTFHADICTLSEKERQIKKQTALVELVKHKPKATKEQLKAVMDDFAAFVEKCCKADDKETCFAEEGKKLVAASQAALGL
Sequence of Alpha-1-acid glycoprotein 1 (P02763 whole entry): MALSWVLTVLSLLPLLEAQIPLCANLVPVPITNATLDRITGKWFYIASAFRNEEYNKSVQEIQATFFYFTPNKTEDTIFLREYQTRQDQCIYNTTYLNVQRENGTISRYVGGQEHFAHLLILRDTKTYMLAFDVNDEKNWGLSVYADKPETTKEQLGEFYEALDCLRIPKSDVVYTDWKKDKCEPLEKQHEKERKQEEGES

Q: Which concentration at 5 h [1] does the source give for O=S(=O)(c1ccccc1)N(CC(F)(F)F)c1ccc(C(O)(C(F)(F)F)C(F)(F)F)cc1 [T091317] here?
A: 200 nM

Q: And the “fold change (FC)” value (Cynomolgus monkey [2])?
A: 6

Q: And the Activity [3]?
A: 140%

Q: And the Efficacy (Macaca fascicularis)?
A: 100%

Q: Which results are given for CC(C)(O)c1cn(-c2ccc(-c3cc(F)c(CO)c(S(C)(=O)=O)c3)cc2)c(C(C)(C)c2cccc(F)c2Cl)n1?
A: Activity [4]: 58%; EC50 [5]: 3 µM; Efficacy [6]: 34%; concentration at 5 h [7]: 85 nM; Activity [8]: 2%; PB [9]: 87.6%; Efficacy [10]: 16%; EC50 [11]: 52 nM; concentration at 5 h [12]: 310 nM; PB (Albumin): 94.4%; Efficacy (Macaca fascicularis): 29%; Efficacy [13]: 68%; Activity [14]: 85%; betat1/2(app) [15]: 10 to 12 h; fold change (FC) (Cynomolgus monkey [16]): 4; fold change (FC) (Cynomolgus monkey [17]): 10; Emax [18]: 12%
